Test results from ChEMBL document CHEMBL3785007 (Drug Metabol Drug Interact, 2011).

What was measured:
[1] = Cmax in healthy Chinese subject (8 subjects) with heterozygous mutant of NAT2 genotype at 300 mg, po administered after overnight fast by HPLC method; assay type: ADME, organism-based; design: dose 300 mg, route oral; details: human, in vivo
[2] = tested on: Homo sapiens; test: AUC in healthy Chinese subject (8 subjects) with heterozygous mutant of NAT2 genotype assessed as N-acetylisoniazid at 300 mg, po administered after overnight fast by HPLC method; assay type: ADME, organism-based; details: in vivo
Method in brief: (§1)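 Plasma separated within 1 h and stored at −70°C. Deproteinised with 10% perchloric acid, then reversed-phase C18 HPLC with UV detection at 266 nm. AUC by trapezoidal method extrapolated to infinity; mean±SD.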

[3] = tested on: Homo sapiens; test: AUC in healthy Chinese subject (8 subjects) with homozygous wild type NAT2 genotype at 300 mg, po administered after overnight fast by HPLC method; assay type: ADME, organism-based; details: in vivo; method in brief: as §1
[4] = tested on: Homo sapiens; test: AUC in healthy Chinese subject (8 subjects) with homozygous wild type NAT2 genotype assessed as N-acetylisoniazid at 300 mg, po administered after overnight fast by HPLC method; assay type: ADME, organism-based; details: in vivo; method in brief: as §1
[5] = tested on: Homo sapiens; test: AUC in healthy Chinese subject (8 subjects) with homozygous mutant of NAT2 genotype at 300 mg, po administered after overnight fast by HPLC method; assay type: ADME, organism-based; details: in vivo; method in brief: as §1
[6] = tested on: Homo sapiens; test: AUC in healthy Chinese subject (8 subjects) with heterozygous mutant of NAT2 genotype at 300 mg, po administered after overnight fast by HPLC method; assay type: ADME, organism-based; details: in vivo; method in brief: as §1
[7] = tested on: Homo sapiens; test: Clearance in healthy Chinese subject (8 subjects) with homozygous mutant of NAT2 genotype assessed as N-acetylisoniazid at 300 mg, po administered after overnight fast by HPLC method; assay type: ADME, organism-based; details: in vivo
[8] = tested on: Homo sapiens; test: Clearance in healthy Chinese subject (8 subjects) with homozygous wild type NAT2 genotype assessed as N-acetylisoniazid at 300 mg, po administered after overnight fast by HPLC method; assay type: ADME, organism-based; details: in vivo
[9] = tested on: Homo sapiens; test: Cmax in healthy Chinese subject (8 subjects) with homozygous wild type NAT2 genotype assessed as N-acetylisoniazid at 300 mg, po administered after overnight fast by HPLC method; assay type: ADME, organism-based; design: dose 300 mg, route oral; details: in vivo
[10] = tested on: Homo sapiens; test: AUC in healthy Chinese subject (8 subjects) with homozygous mutant of NAT2 genotype assessed as N-acetylisoniazid at 300 mg, po administered after overnight fast by HPLC method; assay type: ADME, organism-based; details: in vivo; method in brief: as §1
[11] = Clearance in healthy Chinese subject (8 subjects) with heterozygous mutant of NAT2 genotype at 300 mg, po administered after overnight fast by HPLC method; assay type: ADME, organism-based; details: human, in vivo
[12] = tested on: Homo sapiens; test: Cmax in healthy Chinese subject (8 subjects) with homozygous mutant of NAT2 genotype assessed as N-acetylisoniazid at 300 mg, po administered after overnight fast by HPLC method; assay type: ADME, organism-based; design: dose 300 mg, route oral; details: in vivo
[13] = Clearance in healthy Chinese subject (8 subjects) with homozygous wild type NAT2 genotype at 300 mg, po administered after overnight fast by HPLC method; assay type: ADME, organism-based; details: human, in vivo
[14] = Cmax in healthy Chinese subject (8 subjects) with homozygous wild type NAT2 genotype at 300 mg, po administered after overnight fast by HPLC method; assay type: ADME, organism-based; design: dose 300 mg, route oral; details: human, in vivo
[15] = tested on: Homo sapiens; test: Clearance in healthy Chinese subject (8 subjects) with heterozygous mutant of NAT2 genotype assessed as N-acetylisoniazid at 300 mg, po administered after overnight fast by HPLC method; assay type: ADME, organism-based; details: in vivo
[16] = tested on: Homo sapiens; test: Cmax in healthy Chinese subject (8 subjects) with heterozygous mutant of NAT2 genotype assessed as N-acetylisoniazid at 300 mg, po administered after overnight fast by HPLC method; assay type: ADME, organism-based; design: dose 300 mg, route oral; details: in vivo
[17] = Clearance in healthy Chinese subject (8 subjects) with homozygous mutant of NAT2 genotype at 300 mg, po administered after overnight fast by HPLC method; assay type: ADME, organism-based; details: human, in vivo
[18] = tested on: Mycobacterium tuberculosis; test: Antitubercular activity against Mycobacterium tuberculosis in tuberculosis patient assessed as compound level in serum required to cause 90% maximum early bactericidal activity at 0.2 to 12 mg/kg after 2 hrs; assay type: functional
[19] = Cmax in healthy Chinese subject (8 subjects) with homozygous mutant of NAT2 genotype at 300 mg, po administered after overnight fast by HPLC method; assay type: ADME, organism-based; design: dose 300 mg, route oral; details: human, in vivo
[20] = tested on: Mycobacterium tuberculosis; test: Antitubercular activity against Mycobacterium tuberculosis in tuberculosis patient assessed as compound AUC (0 to infinity) required to cause 90% maximum early bactericidal activity at 0.2 to 12 mg/kg; assay type: functional, organism-based

## NNC(=O)c1ccncc1 [ISONIAZID]
[1]
  Cmax: 5720 ng/mL
[2]
  AUC: 38000 ng·h/mL
[3]
  AUC: 10400 ng·h/mL
[4]
  AUC: 42200 ng·h/mL
[5]
  AUC: 42200 ng·h/mL
[6]
  AUC: 16300 ng·h/mL
[7]
  CL: 16.07 L/h
[8]
  CL: 7.4 L/h
[9]
  Cmax: 5590 ng/mL
[10]
  AUC: 19800 ng·h/mL
[11]
  CL/F: 320 mL/min
[12]
  Cmax: 1380 ng/mL
[13]
  CL/F: 501 mL/min
[14]
  Cmax: 4930 ng/mL
[15]
  CL: 8.03 L/h
[16]
  Cmax: 3990 ng/mL
[17]
  CL/F: 130 mL/min
[18]
  Activity: 2.19 µg/mL
[19]
  Cmax: 8280 ng/mL
[20]
  AUC: 10500 ng·h/mL
